ChEMBL document CHEMBL1141613, “Conception of myeloperoxidase inhibitors derived from flufenamic acid by computational docking and structure modification” (Bioorg Med Chem, 2008)

Assays:
Myeloperoxidase = biological target: T1, Myeloperoxidase (Homo sapiens, UniProt P05164); assay: Inhibition of chlorinating activity of recombinant myeloperoxidase by taurine assay; type: single protein format
T1 sequence (P05164 whole entry): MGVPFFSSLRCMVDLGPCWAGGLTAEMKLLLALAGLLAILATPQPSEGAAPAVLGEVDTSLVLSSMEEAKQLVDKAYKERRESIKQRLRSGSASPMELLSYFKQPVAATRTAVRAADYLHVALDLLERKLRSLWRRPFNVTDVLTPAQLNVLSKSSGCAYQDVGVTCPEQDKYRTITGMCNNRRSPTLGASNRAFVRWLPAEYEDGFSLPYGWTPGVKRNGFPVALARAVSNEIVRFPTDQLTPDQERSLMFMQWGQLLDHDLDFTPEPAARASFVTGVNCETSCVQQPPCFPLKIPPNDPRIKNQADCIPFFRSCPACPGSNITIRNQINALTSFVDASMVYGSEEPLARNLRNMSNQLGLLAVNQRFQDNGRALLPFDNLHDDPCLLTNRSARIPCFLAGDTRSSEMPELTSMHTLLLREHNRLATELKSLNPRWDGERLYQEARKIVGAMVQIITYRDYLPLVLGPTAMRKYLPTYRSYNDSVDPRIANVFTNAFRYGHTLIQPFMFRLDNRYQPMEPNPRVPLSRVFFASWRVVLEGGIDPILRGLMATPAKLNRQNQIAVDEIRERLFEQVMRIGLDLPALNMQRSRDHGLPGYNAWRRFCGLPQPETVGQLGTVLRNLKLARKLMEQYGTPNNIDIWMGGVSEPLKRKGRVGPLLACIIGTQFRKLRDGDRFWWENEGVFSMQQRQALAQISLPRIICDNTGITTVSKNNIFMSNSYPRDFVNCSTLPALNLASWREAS
Outline: (§1)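 Recombinant MPO (~25 nM) in pH 7.4 phosphate (10 mM)/NaCl 300 mM with taurine (15 mM) and compound (0–20 μM) at 37 °C; started with H2O2 (100 μM), stopped after 5 min with catalase. Taurine chloramine measured with TNB. No inhibitor = 0%, no H2O2 = 100%. At least 3 determinations. IC50 from three-parameter sigmoid fit.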

[1] = Hypochlorous acid scavenging activity at 0.5 uM by taurine assay; type: functional
Outline: (§2)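 No enzyme; HOCl (60 μM) added to pH 7.4 phosphate buffer (10 mM phosphate/300 mM NaCl) with taurine (15 mM) and compound (0.5, 1, 2, 4 μM) at 37 °C. Catalase added after 5 min. Taurine chloramine quantified with 0.45 mM TNB.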

[2] = Hypochlorous acid scavenging activity at 1 uM by taurine assay; type: functional; outline: as §2
[3] = Hypochlorous acid scavenging activity at 2 uM by taurine assay; type: functional; outline: as §2
[4] = Hypochlorous acid scavenging activity at 4 uM by taurine assay; type: functional; outline: as §2
[5] = biological target: T2, Myeloperoxidase (Homo sapiens) (UniProt P05164); assay: Inhibition of chlorinating activity of recombinant myeloperoxidase at 0.5 uM by taurine assay; outline: as §1
T2 sequence (whole entry): T1 sequence (P05164 whole entry)

[6] = biological target: T2, Myeloperoxidase (Homo sapiens); assay: Inhibition of chlorinating activity of recombinant myeloperoxidase at 1 uM by taurine assay; outline: as §1
[7] = biological target: T2, Myeloperoxidase (Homo sapiens); assay: Inhibition of chlorinating activity of recombinant myeloperoxidase at 2 uM by taurine assay; outline: as §1
[8] = biological target: T2, Myeloperoxidase (Homo sapiens); assay: Inhibition of chlorinating activity of recombinant myeloperoxidase at 4 uM by taurine assay; outline: as §1
[9] = LDL oxidation at 5 uM by ELISA
[10] = LDL oxidation at 15 uM by ELISA
[11] = LDL oxidation at 30 uM by ELISA
[12] = LDL oxidation at 300 uM by ELISA

| SMILES | IC50 (Myeloperoxidase) [µM] | Activity [1] [%] | Activity [2] [%] | Activity [3] [%] | Activity [4] [%] | inhibition [5] [%] | inhibition [6] [%] | inhibition [7] [%] | inhibition [8] [%] | level, % of control [9] [%] | level, % of control [10] [%] | level, % of control [11] [%] | level, % of control [12] [%] |
| --- | --- | --- | --- | --- | --- | --- | --- | --- | --- | --- | --- | --- | --- |
| CC(=O)Nc1ccc(C(=O)O)c(Nc2cccc(C(F)(F)F)c2)c1 | 14 | 1 | 2 | 2 | 1 | 12 | 24 | 33 | 42 | 122 | 86 | 61 | 29 |
| Nc1ccc(C(=O)O)c(Nc2cccc(C(F)(F)F)c2)c1 |  | 1 | 2 | 2 | 3 |  |  |  |  | 79 | 70 | 56 | 29 |
| O=C(O)c1cccc(Nc2cccc(C(F)(F)F)c2)c1C(=O)O | > 100 |  |  |  |  |  |  |  |  |  |  |  |  |
| O=C(O)c1cc(Cl)ccc1Nc1cccc(C(F)(F)F)c1 | 1.6 | 1 | 0.4 | 2 | 1 | 29 | 42 | 57 | 74 |  |  |  | 112 |
| O=C(Nc1ccc(C(=O)O)c(Nc2cccc(C(F)(F)F)c2)c1)c1ccccc1 | 58 | 1 | 0 | 0 | 2 | 11 | 15 | 25 | 35 |  |  |  |  |
| O=C(O)c1cc(O)ccc1Nc1cccc(C(F)(F)F)c1 |  | 2 | 2 | 2.5 | 2 |  |  |  |  |  |  |  | 53 |
| O=C(O)c1ccccc1Nc1cccc(C(F)(F)F)c1 [FLUFENAMIC ACID] | 1.8 | 2 | 1.1 | 1.6 | 1.7 | 25 | 40 | 52 | 64 | 97 | 82 | 23 | 10 |
| O=C(O)c1cc(F)ccc1Nc1cccc(C(F)(F)F)c1 | 1.8 | 3.3 | 2 | 1.9 | 3 | 37 | 49 | 63 | 76 |  |  |  | 9 |
| NCCCC(=O)Nc1ccc(C(=O)O)c(Nc2cccc(C(F)(F)F)c2)c1 | 5.5 | 1 | 2 | 2 | 1 | 12 | 21 | 35 | 49 |  |  |  |  |
| O=C(O)/C=C/C(=O)Nc1ccc(C(=O)O)c(Nc2cccc(C(F)(F)F)c2)c1 | > 100 | -1 | -1 | 0 | 2 | 0.3 | 0.6 | 0.1 | 0.3 |  |  |  |  |
| O=C(CCCO)Nc1ccc(C(=O)O)c(Nc2cccc(C(F)(F)F)c2)c1 | > 100 | 0 | 0 | -1 | 1 | 8.5 | 12 | 12.2 | 20 |  |  |  |  |
| O=C(O)c1ccc([N+](=O)[O-])cc1Nc1cccc(C(F)(F)F)c1 | 5 | 0 | 0 | 1 | 2 | 29 | 29 | 43 | 55 | 121 | 143 | 135 | 16 |
| O=C(O)c1cc(Br)ccc1Nc1cccc(C(F)(F)F)c1 | 1.8 | 3 | 2 | 3 | 4.9 | 36 | 51 | 65 | 79 |  |  |  | 29 |
